Measured values as given in BindingDB's records for doi:10.1016/j.bmc.2018.01.022 (Csic and Universidad De Sevilla, 2018).

What was measured:
Midkine = molecular target: T1, Midkine (Homo sapiens, UniProt P21741); assay: Inhibition of fluorescein labelled heparin-like hexasaccharide probe binding to recombinant human midkine after 5 mins by fluorescence polarization assay
T1 sequence (P21741 whole entry): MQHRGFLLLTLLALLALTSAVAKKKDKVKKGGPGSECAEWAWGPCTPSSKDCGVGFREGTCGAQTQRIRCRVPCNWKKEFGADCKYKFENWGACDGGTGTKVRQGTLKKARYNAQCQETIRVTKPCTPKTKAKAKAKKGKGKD
Summary of the method: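 Recombinant human midkine at 63 nM final with 10 nM fluorescein-labelled heparin-like hexasaccharide probe in PBS (10 mM, pH 7.4) plus 0.5% BSA. […] Shaken 5 min in the dark; polarization read at ex 485 / em 535 nm. Triplicate wells averaged, one-site competition fit for IC50. At least three independent experiments.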

[1] = molecular target: Fibroblast growth factor 2 (Homo sapiens, UniProt P09038); assay: Inhibition of fluorescein labelled heparin-like hexasaccharide probe binding to recombinant human FGF-2 after 5 mins by fluorescence polarization assay
Chain of Fibroblast growth factor 2 (P09038 143-288 limits assumed): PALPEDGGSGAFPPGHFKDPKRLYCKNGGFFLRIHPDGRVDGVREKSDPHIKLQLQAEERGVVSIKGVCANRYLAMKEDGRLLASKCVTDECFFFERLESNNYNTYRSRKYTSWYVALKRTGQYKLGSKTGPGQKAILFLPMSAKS
Summary of the method: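 Competition fluorescence polarization in PBS (10 mM, pH 7.4) with 0.5% BSA final. Recombinant human FGF-2 at 97 nM final, fluorescein-labelled heparin-like hexasaccharide probe at 10 nM final, inhibitor serially diluted, final 25 µM to 12.5 nM. Shaken 5 min in the dark, then read at ex 485 / em 535 nm. Triplicate wells. One-site competitive fit against log concentration gives IC50. Mean ± SD of three independent experiments.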

| SMILES | IC50 (Midkine) [µM] | IC50 [1] [µM] |
| --- | --- | --- |
| COc1ccc(O[C@@H]2O[C@H](COC(=O)CCC(F)(F)C(F)(F)C(F)(F)C(F)(F)C(F)(F)C(F)(F)C(F)(F)C(F)(F)F)[C@@H](O[C@@H]3O[C@H](COS(=O)(=O)O)[C@@H](OS(=O)(=O)O)[C@H](OC(=O)CCC(C)=O)[C@H]3N3C(=O)c4ccccc4C3=O)[C@H](OCc3ccccc3)[C@H]2OC(=O)c2ccccc2)cc1 | 0.7 | – |
| COc1ccc(O[C@@H]2O[C@H](COC(=O)CCC(F)(F)C(F)(F)C(F)(F)C(F)(F)C(F)(F)C(F)(F)C(F)(F)C(F)(F)F)[C@@H](O[C@@H]3O[C@H](COS(=O)(=O)O)[C@@H](OS(=O)(=O)O)[C@H](O[C@@H]4O[C@H](COC(=O)C(C)(C)C)[C@@H](O[C@@H]5O[C@H](COS(=O)(=O)O)[C@@H](OS(=O)(=O)O)[C@H](OC(=O)CCC(C)=O)[C@H]5N5C(=O)c6ccccc6C5=O)[C@H](OCc5ccccc5)[C@H]4OC(=O)c4ccccc4)[C@H]3N3C(=O)c4ccccc4C3=O)[C@H](OCc3ccccc3)[C@H]2OC(=O)c2ccccc2)cc1 | 0.27 | 2.4 |
| COc1ccc(O[C@@H]2O[C@H](CO)[C@@H](O[C@@H]3O[C@H](COS(=O)(=O)O)[C@@H](OS(=O)(=O)O)[C@H](O)[C@H]3NC(C)=O)[C@H](OCc3ccccc3)[C@H]2O)cc1 | > 250 | – |
| COc1ccc(O[C@@H]2O[C@H](CO)[C@@H](O[C@@H]3O[C@H](COS(=O)(=O)O)[C@@H](OS(=O)(=O)O)[C@H](O)[C@H]3NC(C)=O)[C@H](O)[C@H]2O)cc1 | > 250 | – |
